Results from PMC3951241 (Journal of medicinal chemistry, 2013).
Read-outs that look alike come from different tables or passages of the source.

Tests used:
[1] = tested on: picrotoxin binding site on the heterogeneous GABAA receptors found in rat brain membranes; experiment: [35S]TBPS displacement from rat brain membranes; conditions: comparison of IC50 values
tadpoles [2] = experiment: Tadpole loss of righting reflex; assay type: in vivo; conditions: for EC50: read-out: Tadpole LSR EC50; for tadpole LRR EC50: loss of righting reflex, None = no effect at 10 μM; for tadpole LRR EC50 / Tadpole LSR EC50: ± SEM; for Tadpole LSR EC50: loss of swimming reflex, None = all animals had a swimming response at 10 μM test compound
[3] = target: rat wild type α1β2γ2L GABAA receptors (Rattus norvegicus, UniProt P62813+P63138); experiment: Single-channel recordings in HEK 293 cells; assay type: cell-based; conditions: 50 μM GABA + 20 μM compound; for OT long, mean duration of the longest-lived intracluster open time component: 4-7 patches
How it was run: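 Single-channel currents from the rat wild-type α1β2γ2L GABAA receptor, activated by 50 μM GABA alone (control) or with 20 μM test compound; 4-7 patches per condition. Intracluster open-time histograms were fitted to sums of two or three exponentials, and closed-time histograms to three. Mean duration and fraction of the longest open component, and fraction of the longest closed component, were analysed statistically.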

mice [4] = experiment: Anesthesia; assay type: in vivo, mouse; conditions: tail vein injection
How it was run: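 Mice received test compound by tail vein injection, dissolved in 22.5% aqueous 2-(hydroxypropyl)-β-cyclodextrin. Lower doses were made by serial dilution of the 8 mg/kg stock solution with 0.9% saline. Anesthesia was scored as loss of righting reflex (LRR), and LRR duration was recorded at each dose.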

tadpoles [5] = conditions: cited from earlier work
mice [6] = conditions: tail vein injection, previously found ref 15, cited from earlier work

CO[C@@H]1C[C@]2(C)[C@H](CC[C@@H]3[C@@H]2CC[C@@]2(C)C(=O)CC[C@@H]32)C[C@H]1O (single isomer, unassigned) [ent-2, (2α,3β,5β,8α,9β,10α,13α,14β)-3-Hydroxy-2-methoxyandrostan-17-one]
fold decrease in [35S]TBPS displacement potency relative to ent-1 [1]: about 21 fold
EC50 (tadpoles [2]): > 10 µM

CO[C@H]1[C@H]2CC[C@H]3[C@@H]4CC(=O)C[C@]4(C)CC[C@@H]3[C@]2(C)CC[C@@H]1O (single isomer, unassigned) [ent-9, (3β,4α,5β,8α,9β,10α,13α,14β)-3-Hydroxy-4-methoxyandrostan-16-one]
OT long, mean duration of the longest-lived intracluster open time component [3]: 17.7 ± 6.6 ms
closed time, first listed component, duration ([3]; sample patch of Figure 3): 0.24 ms
closed time, first listed component, fraction ([3]; sample patch of Figure 3): 67%
closed time, second listed component, fraction ([3]; sample patch of Figure 3): 28%
closed time, third listed component, duration ([3]; sample patch of Figure 3): 14.3 ms
closed time, third listed component, fraction ([3]; sample patch of Figure 3): 6%
open time, first listed component, duration ([3]; sample patch of Figure 3): 0.80 ms
open time, first listed component, fraction ([3]; sample patch of Figure 3): 52%
open time, second listed component, duration ([3]; sample patch of Figure 3): 30.3 ms
open time, second listed component, fraction ([3]; sample patch of Figure 3): 48%
duration of LRR in mice (mice [4]; 2 mg/kg (threshold dose)): about 1 min
duration of LRR in mice (mice [4]; 4 mg/kg): about 5 min
duration of LRR in mice (mice [4]; 8 mg/kg): about 9 min
threshold dose for LRR in mice (mice [4]): 2 mg/kg

C[C@]12CC[C@@H](O)C[C@@H]1CC[C@@H]1[C@@H]2CC[C@]2(C)C(=O)CC[C@@H]12 [compound 1, Androsterone]
EC50 (tadpoles [5]; read-out: tadpole LRR EC50, loss of righting reflex, literature values ref 9): 3.38 ± 0.9 µM

C[C@@]12CC[C@H]3[C@@H](CC[C@@H]4C[C@@H](O)CC[C@]43C)[C@@H]1CC(=O)C2 (single isomer, unassigned) [ent-7, (3β,5β,8α,9β,10α,13α,14β)-3-Hydroxyandrostan-16-one]
fold increase in [35S]TBPS displacement potency relative to ent-1 [1]: about four
OT long, mean duration of the longest-lived intracluster open time component [3]: 12.4 ± 3.4 ms
closed time, first listed component, duration ([3]; sample patch of Figure 3): 0.27 ms
closed time, first listed component, fraction ([3]; sample patch of Figure 3): 71%
closed time, second listed component, duration ([3]; sample patch of Figure 3): 2.1 ms
closed time, second listed component, fraction ([3]; sample patch of Figure 3): 24%
closed time, third listed component, duration ([3]; sample patch of Figure 3): 25.0 ms
closed time, third listed component, fraction ([3]; sample patch of Figure 3): 5%
open time, first listed component, duration ([3]; sample patch of Figure 3): 0.64 ms
open time, first listed component, fraction ([3]; sample patch of Figure 3): 39%
open time, second listed component, duration ([3]; sample patch of Figure 3): 10.9 ms
open time, second listed component, fraction ([3]; sample patch of Figure 3): 61%
fold lower tadpole LRR EC50 relative to ent-1 (tadpoles [2]; comparison of EC50 values): ~ three
fold lower tadpole LSR EC50 relative to ent-1 (tadpoles [2]; comparison of EC50 values): ~ three
duration of LRR in mice (mice [4]; 8 mg/kg): about 3 min
duration of LRR in mice (mice [4]; 16 mg/kg): about 7 min

CO[C@H]1[C@H](O)CC[C@]2(C)[C@H]3CC[C@]4(C)C(=O)CC[C@H]4[C@@H]3CC[C@@H]12 [compound 3, (3α,4β,5α)-3-Hydroxy-4-methoxyandrostan-17-one]
tadpole LRR EC50 (tadpoles [2]): None
Tadpole LSR EC50 (tadpoles [2]): None

CC(=O)[C@H]1CC[C@H]2[C@@H]3CC[C@H]4C[C@H](O)CC[C@]4(C)[C@H]3C(=O)C[C@]12C [compound 6, alphaxalone]
duration of LRR in mice (mice [4]; 16 mg/kg): about 4 min
EC50 (tadpoles [5]; read-out: Tadpole LSR EC50, loss of swimming reflex, literature values ref 48): 5.48 ± 0.11 µM
EC50 (tadpoles [5]; read-out: tadpole LRR EC50, loss of righting reflex, literature values ref 48): 1.12 ± 0.14 µM
duration of LRR in mice (mice [6]; 8 mg/kg): less than 1 min
threshold dose for LRR in mice (mice [6]): 8 mg/kg

C[C@]12CC[C@@H](O)C[C@@H]1CC[C@@H]1[C@@H]2C(=O)C[C@]2(C)/C(=C\C#N)CC[C@@H]12 [compound 4, [3α,5α,17(20)Z]-3-Hydroxy-11-oxopregn-17(20)-ene-21-nitrile]
EC50 (tadpoles [5]; read-out: Tadpole LSR EC50, loss of swimming reflex, literature values ref 15): 5.48 ± 0.2 µM
EC50 (tadpoles [5]; read-out: tadpole LRR EC50, loss of righting reflex, literature values ref 15): 1.44 ± 0.2 µM

O=C1C[C@@H]2CC[C@H]3[C@@H](CC[C@@H]4C[C@@H](O)CC[C@H]43)[C@@H]2C1 (single isomer, unassigned) [ent-12, (3β,5β,8α,9β,10α,13α,14β)-3-Hydroxygonan-16-one]
OT long, mean duration of the longest-lived intracluster open time component [3]: 11.5 ± 3.3 ms
closed time, first listed component, duration ([3]; sample patch of Figure 3): 0.25 ms
closed time, first listed component, fraction ([3]; sample patch of Figure 3): 54%
closed time, second listed component, duration ([3]; sample patch of Figure 3): 2.0 ms
closed time, second listed component, fraction ([3]; sample patch of Figure 3): 24%
closed time, third listed component, duration ([3]; sample patch of Figure 3): 27.8 ms
closed time, third listed component, fraction ([3]; sample patch of Figure 3): 22%
open time, first listed component, duration ([3]; sample patch of Figure 3): 0.29 ms
open time, first listed component, fraction ([3]; sample patch of Figure 3): 29%
open time, second listed component, duration ([3]; sample patch of Figure 3): 2.1 ms
open time, second listed component, fraction ([3]; sample patch of Figure 3): 23%
open time, third listed component, duration ([3]; sample patch of Figure 3): 13.2 ms
open time, third listed component, fraction ([3]; sample patch of Figure 3): 48%
tadpole LRR EC50 (tadpoles [2]): neither LRR nor LSR and None
Tadpole LSR EC50 (tadpoles [2]): neither LRR nor LSR and None

CC(=O)[C@H]1CC[C@H]2[C@@H]3CC[C@H]4C[C@H](O)CC[C@]4(C)[C@H]3CC[C@]12C [compound 5, allopregnanolone]
EC50 (tadpoles [5]; read-out: Tadpole LSR EC50, loss of swimming reflex, literature values ref 46): 5.5 ± 0.5 µM
EC50 (tadpoles [5]; read-out: tadpole LRR EC50, loss of righting reflex, literature values ref 46): 0.42 ± 0.04 µM

CO[C@H]1C[C@@]2(C)[C@@H](CC[C@@H]3[C@@H]2CC[C@]2(C)C(=O)CC[C@@H]32)C[C@@H]1O [compound 2, (2β,3α,5α)-3-Hydroxy-2-methoxyandrostan-17-one]
fold decrease in [35S]TBPS displacement potency relative to steroid 1 [1]: about five
EC50 (tadpoles [2]): > 10 µM

CO[C@@H]1C[C@]2(C)[C@H](CC[C@H]3[C@@H]4CC(=O)C[C@]4(C)CC[C@@H]32)C[C@H]1O (single isomer, unassigned) [ent-8, (2α,3β,5β,8α,9β,10α,13α,14β)-3-Hydroxy-2-methoxyandrostan-16-one]
fold decrease in [35S]TBPS displacement potency relative to ent-7 [1]: about 37 fold
fold higher tadpole LRR EC50 relative to ent-7 (tadpoles [2]; comparison of EC50 values): ~ five
fold higher tadpole LSR EC50 relative to ent-7 (tadpoles [2]; comparison of EC50 values): ~ five
